Calls of active or inactive are those of the source. No cut-off for these calls is given here.
Tests used:
[1] = tested on: Nrf2 (Mus musculus); test: Activation of Nrf2 in mouse Hepa1c1c7 cells assessed as increase in NQO1 activity at 0.313 uM using menadione as substrate incubated for 20 mins followed by substrate addition and measured after 30 mins by spectrophotometry relative to control; settings: filed as activator, time 50.0 min
[2] = tested on: Nrf2 (Mus musculus); test: Activation of Nrf2 in mouse Hepa1c1c7 cells assessed as increase in NQO1 activity at 20 uM using menadione as substrate incubated for 20 mins followed by substrate addition and measured after 30 mins by spectrophotometry relative to control; settings: filed as activator, time 50.0 min
[3] = biological target: Nuclear factor erythroid 2-related factor 2 (Mus musculus) (UniProt Q60795); test: Activation of Nrf2 in mouse Hepa1c1c7 cells assessed as increase in NQO1 activity at 40 uM using menadione as substrate incubated for 20 mins followed by substrate addition and measured after 30 mins by spectrophotometry relative to control; settings: filed as activator, time 50.0 min
[4] = tested on: Nrf2 (Mus musculus); test: Activation of Nrf2 in mouse Hepa1c1c7 cells assessed as increase in NQO1 activity at 0.625 uM using menadione as substrate incubated for 20 mins followed by substrate addition and measured after 30 mins by spectrophotometry relative to control; settings: filed as activator, time 50.0 min
[5] = tested on: Nrf2 (Mus musculus); test: Activation of Nrf2 in mouse Hepa1c1c7 cells assessed as increase in NQO1 activity at 10 uM using menadione as substrate incubated for 20 mins followed by substrate addition and measured after 30 mins by spectrophotometry relative to control; settings: filed as activator, time 50.0 min
[6] = tested on: Nrf2 (Mus musculus); test: Activation of Nrf2 in mouse Hepa1c1c7 cells assessed as increase in NQO1 activity at 2.5 uM using menadione as substrate incubated for 20 mins followed by substrate addition and measured after 30 mins by spectrophotometry relative to control; settings: filed as activator, time 50.0 min
[7] = tested on: Nrf2 (Mus musculus); test: Activation of Nrf2 in mouse Hepa1c1c7 cells assessed as increase in NQO1 activity at 1.25 uM using menadione as substrate incubated for 20 mins followed by substrate addition and measured after 30 mins by spectrophotometry relative to control; settings: filed as activator, time 50.0 min
[8] = tested on: Nrf2 (Mus musculus); test: Activation of Nrf2 in mouse Hepa1c1c7 cells assessed as increase in NQO1 activity at 5 uM using menadione as substrate incubated for 20 mins followed by substrate addition and measured after 30 mins by spectrophotometry relative to control; settings: filed as activator, time 50.0 min
[9] = tested on: Nrf2 (Mus musculus); test: Activation of Nrf2 in mouse Hepa1c1c7 cells assessed as increase in NQO1 activity at 3.125 uM using menadione as substrate incubated for 20 mins followed by substrate addition and measured after 30 mins by spectrophotometry relative to control; settings: filed as activator, time 50.0 min
[10] = biological target: Nuclear factor erythroid 2-related factor 2 (Mus musculus) (UniProt Q60795); test: Activation of Nrf2 in mouse Hepa1c1c7 cells assessed as increase in NQO1 activity at 25 uM using menadione as substrate incubated for 20 mins followed by substrate addition and measured after 30 mins by spectrophotometry relative to control; settings: filed as activator, time 50.0 min
[11] = tested on: Nrf2 (Mus musculus); test: Activation of Nrf2 in mouse Hepa1c1c7 cells assessed as increase in NQO1 activity at 0.8 uM using menadione as substrate incubated for 20 mins followed by substrate addition and measured after 30 mins by spectrophotometry relative to control; settings: filed as activator, time 50.0 min
[12] = biological target: Nuclear factor erythroid 2-related factor 2 (Mus musculus) (UniProt Q60795); test: Activation of Nrf2 in mouse Hepa1c1c7 cells assessed as increase in NQO1 activity at 12.5 uM using menadione as substrate incubated for 20 mins followed by substrate addition and measured after 30 mins by spectrophotometry relative to control; settings: filed as activator, time 50.0 min
[13] = biological target: Nuclear factor erythroid 2-related factor 2 (Mus musculus) (UniProt Q60795); test: Activation of Nrf2 in mouse Hepa1c1c7 cells assessed as increase in NQO1 activity at 6.25 uM using menadione as substrate incubated for 20 mins followed by substrate addition and measured after 30 mins by spectrophotometry relative to control; settings: filed as activator, time 50.0 min
[14] = biological target: Nuclear factor erythroid 2-related factor 2 (Mus musculus) (UniProt Q60795); test: Activation of Nrf2 in mouse Hepa1c1c7 cells assessed as increase in NQO1 activity at 50 uM using menadione as substrate incubated for 20 mins followed by substrate addition and measured after 30 mins by spectrophotometry relative to control; settings: filed as activator, time 50.0 min
[15] = tested on: Nrf2 (Mus musculus); test: Activation of Nrf2 in mouse Hepa1c1c7 cells assessed as increase in NQO1 activity at 0.4 uM using menadione as substrate incubated for 20 mins followed by substrate addition and measured after 30 mins by spectrophotometry relative to control; settings: filed as activator, time 50.0 min
[16] = tested on: Nrf2 (Mus musculus); test: Activation of Nrf2 in mouse Hepa1c1c7 cells assessed as increase in NQO1 activity at 1.6 uM using menadione as substrate incubated for 20 mins followed by substrate addition and measured after 30 mins by spectrophotometry relative to control; settings: filed as activator, time 50.0 min
[17] = tested on: Nrf2 (Mus musculus); test: Activation of Nrf2 in mouse Hepa1c1c7 cells assessed as increase in NQO1 activity using menadione as substrate incubated for 20 mins followed by substrate addition and measured after 30 mins by spectrophotometry; settings: filed as activator, time 50.0 min
[18] = Toxicity in Swiss albino mouse assessed as survival rate at 50 mg/kg, ip administered for 5 days and observed for 30 days; format: organism-based; settings: in vivo, 720 h, time 30 day
In short: (§1)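 Albino mice received the compound at 50 mg/kg/day i.p. daily for 5 days, with 10% DMSO i.p. daily as vehicle control; 80 mice were randomised into four groups. Body weight was recorded weekly and survival was checked daily over 30 days. Mice were housed at 25 ± 5 °C, 60 ± 5% humidity and 12 h light/dark, with food and water ad libitum.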

[19] = tested on: Mus musculus; test: Antioxidant activity against radiation-induced Swiss albino mouse assessed as decrease in MDA level in liver at 50 mg/kg, ip administered for 5 days and irradiated with gamma radiation after 1 hr of compound administration by ELISA relative to control; format: functional; parameters: scale not given: the % may be the effect or the level left; settings: time 5 day
In short: (§2)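 Mice received 50 mg/kg/day i.p. in 10% DMSO for 5 days, plus whole-body 7 Gy 137Cs gamma (0.655 rad/s) 1 h after the last dose. On day 3, five mice per group were anesthetized with urethane. Livers were homogenized in ice-cold 0.1 M PBS pH 7.4. Nrf2 and NQO1 were measured by ELISA, lipid peroxidation as MDA, plus ROS generation. Data are mean ± S.E., one-way ANOVA with Bonferroni.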

[20] = tested on: Mus musculus; test: Effect on hematopoiesis in gamma-irradiated Swiss albino mouse assessed as increase in radiation-reduced HGB count at 50 mg/kg, ip administered for 5 days and irradiated with gamma radiation after 1 hr of compound administration by automated micro-analyzer; format: functional, organism-based; settings: time 5.0 day
In short: (§3)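 Dosing was i.p. 50 mg/kg/day in 10% DMSO for 5 days, followed 1 h after the final injection by 7 Gy whole-body 137Cs gamma irradiation. Complete blood count with platelets (RBC, HGB, PLT, WBC) was done on an automated analyzer 3 days after irradiation. Data are mean ± S.E.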

[21] = Toxicity in non-irradiated Swiss albino mouse assessed as decrease in Nrf2 level at 50 mg/kg, ip administered for 5 days by ELISA; format: organism-based; settings: in vivo, 120 h, time 5 day
In short: (§4)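 Non-irradiated mice were dosed 50 mg/kg/day i.p. (vehicle 10% DMSO) for 5 days and compared with vehicle controls. On day 3, five mice per group were anesthetized with urethane. Liver homogenates (ice-cold 0.1 M PBS pH 7.4, stored −80 °C) were assayed for Nrf2 and NQO1 by ELISA, for MDA as lipid peroxide marker, and for ROS. Data are mean ± S.E., n = 5, ANOVA with Bonferroni.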

[22] = tested on: Mus musculus; test: Antioxidant activity against radiation-induced Swiss albino mouse assessed as decrease in NQO1 level in liver at 50 mg/kg, ip administered for 5 days and irradiated with gamma radiation after 1 hr of compound administration by ELISA relative to control; format: functional; parameters: scale not given: the % may be the effect or the level left; settings: time 5 day
In short: as §2

[23] = tested on: Mus musculus; test: Antioxidant activity against radiation-induced Swiss albino mouse assessed as increase in Nrf2 level in liver at 50 mg/kg, ip administered for 5 days and irradiated with gamma radiation after 1 hr of compound administration by ELISA relative to control; format: functional; settings: time 5 day
In short: as §2

[24] = Toxicity in non-irradiated Swiss albino mouse assessed as increase in NQO1 level at 50 mg/kg, ip administered for 5 days by ELISA; format: organism-based; settings: in vivo, 120 h, time 5 day
In short: as §4

[25] = Toxicity in non-irradiated Swiss albino mouse assessed as increase in ROS level at 50 mg/kg, ip administered for 5 days by ELISA; format: organism-based; settings: in vivo, 120 h, time 5 day
In short: as §4

[26] = Toxicity in non-irradiated Swiss albino mouse assessed as effect on MDA level at 50 mg/kg, ip administered for 5 days by ELISA; format: organism-based; settings: in vivo, 120 h, time 5 day
In short: as §4

[27] = tested on: Mus musculus; test: Effect on hematopoiesis in gamma-irradiated Swiss albino mouse assessed as increase in radiation-reduced PLT count at 50 mg/kg, ip administered for 5 days and irradiated with gamma radiation after 1 hr of compound administration by automated micro-analyzer; format: functional, organism-based; settings: time 5.0 day
In short: as §3

[28] = Toxicity in Swiss albino mouse assessed as effect on body weight at 50 mg/kg, ip administered for 5 days and observed for 30 days; format: organism-based; settings: in vivo, 720 h, time 30 day
In short: as §1

[29] = Toxicity in ip dosed Swiss albino mouse; format: organism-based; settings: in vivo
[30] = tested on: Mus musculus; test: Effect on hematopoiesis in gamma-irradiated Swiss albino mouse assessed as increase in radiation-reduced RBC count at 50 mg/kg, ip administered for 5 days and irradiated with gamma radiation after 1 hr of compound administration by automated micro-analyzer; format: functional, organism-based; settings: time 5.0 day
In short: as §3

[31] = Toxicity in Swiss albino mouse assessed as effect on liver weight at 50 mg/kg, ip administered for 5 days and observed for 5 days; format: organism-based; settings: in vivo, 120 h, time 5 day
[32] = tested on: Mus musculus; test: Antioxidant activity against radiation-induced Swiss albino mouse assessed as decrease in ROS level in liver at 50 mg/kg, ip administered for 5 days and irradiated with gamma radiation after 1 hr of compound administration by ELISA relative to control; format: functional; parameters: scale not given: the % may be the effect or the level left; settings: time 5 day
In short: as §2

Sequence of Nuclear factor erythroid 2-related factor 2 (Mus musculus) (Q60795 whole entry, looked up): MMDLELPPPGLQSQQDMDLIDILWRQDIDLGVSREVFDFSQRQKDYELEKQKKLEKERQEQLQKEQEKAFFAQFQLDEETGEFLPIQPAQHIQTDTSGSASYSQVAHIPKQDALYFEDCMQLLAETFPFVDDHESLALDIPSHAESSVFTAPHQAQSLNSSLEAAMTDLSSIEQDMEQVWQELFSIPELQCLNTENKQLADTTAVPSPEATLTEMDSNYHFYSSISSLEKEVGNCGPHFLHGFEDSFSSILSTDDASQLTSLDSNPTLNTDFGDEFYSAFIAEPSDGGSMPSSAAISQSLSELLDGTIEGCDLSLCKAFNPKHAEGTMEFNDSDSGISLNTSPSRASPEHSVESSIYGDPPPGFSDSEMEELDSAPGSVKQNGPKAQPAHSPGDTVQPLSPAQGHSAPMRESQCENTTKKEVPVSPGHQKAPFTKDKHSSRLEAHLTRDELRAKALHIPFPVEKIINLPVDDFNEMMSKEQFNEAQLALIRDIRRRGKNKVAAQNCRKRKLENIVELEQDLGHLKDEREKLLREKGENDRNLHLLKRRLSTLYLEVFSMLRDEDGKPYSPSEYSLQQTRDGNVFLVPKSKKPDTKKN

Compound	T/C [1]	T/C [2]	T/C [3]	T/C [4]	T/C [5]	T/C [6]	T/C [7]	T/C [8]	also measured
CCOc1ccc(NC(=O)CSc2nc3c(I)cc(I)cc3c(=O)n2-c2ccc(S(N)(=O)=O)cc2)cc1	1.01	1.09	1.16	1.02	0.99	1.02	0.99	1	–
Cc1cccc([N+](=O)[O-])c1NC(=O)CSc1nc2c(I)cc(I)cc2c(=O)n1-c1ccc(S(N)(=O)=O)cc1	–	–	–	–	–	–	–	–	T/C [9]: 0.83; T/C [10]: 1.34; T/C [11]: 0.93; T/C [12]: 1.05; T/C [13]: 0.91; T/C [14]: 1.94; T/C [15]: 0.95; T/C [16]: 0.89; Activity [17]: Dose-dependent effect; CD [17]: 50 µM
Cc1cc([N+](=O)[O-])ccc1NC(=O)CSc1nc2c(I)cc(I)cc2c(=O)n1-c1ccc(S(N)(=O)=O)cc1	1.01	1.53	–	1.01	1.28	1	0.99	1.06	–
COc1cc(NC(=O)CSc2nc3c(I)cc(I)cc3c(=O)n2-c2ccc(S(N)(=O)=O)cc2)cc(OC)c1OC	1.02	1.98	2.42	1.08	1.43	1.16	1.1	1.24	Activity [18]: Non-Toxic; Activity [19]: 28%; Activity [20]: Active; Activity [21]: Non-Toxic; Activity [22]: 30%; Activity [23]: 19%; Activity [24]: Non-Toxic; Activity [25]: Non-Toxic; Activity [26]: Non-Toxic; Activity [27]: Active; Activity [28]: Non-Toxic; LD50 [29]: 500 mg/kg; Activity [30]: Active; Activity [17]: Dose-dependent effect; CD [17]: 20 µM; Activity [31]: Non-Toxic; Activity [32]: 23%
CCc1ccccc1NC(=O)CSc1nc2c(I)cc(I)cc2c(=O)n1-c1ccc(S(N)(=O)=O)cc1	0.99	1.01	1.05	0.97	1.01	0.97	0.99	1.01	–
NS(=O)(=O)c1ccc(-n2c(SCC(=O)Nc3ccc([N+](=O)[O-])cc3[N+](=O)[O-])nc3c(I)cc(I)cc3c2=O)cc1	1.01	1.36	1.68	1.04	1.2	1.04	1.03	1.08	–
CCc1cccc(NC(=O)CSc2nc3c(I)cc(I)cc3c(=O)n2-c2ccc(S(N)(=O)=O)cc2)c1	1.03	1.15	1.3	1.02	1.09	1.04	1.05	1.04	–

Source: ChEMBL document CHEMBL4765347, “Radiomodulatory effect of a non-electrophilic NQO1 inducer identified in a screen of new 6, 8-diiodoquinazolin-4(3H)-ones carrying a sulfonamide moiety” (Eur J Med Chem, 2020)
